Columns and labels:
[1] = biological target: Receptor-type tyrosine-protein phosphatase alpha (Homo sapiens, UniProt P18433); experiment: Inhibitory effect against human protein-tyrosine phosphatase alpha (PTPalpha), using p-nitrophenyl phosphate substrate at pH 5.5.
Summary of the method: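 Ki from pNPP hydrolysis assays at pH 5.5 with recombinant PTPα or LAR.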

[2] = biological target: T1, Tyrosine-protein phosphatase non-receptor type 1 (Homo sapiens, UniProt P18031); experiment: Inhibitory effect against recombinant human protein-tyrosine phosphatase 1B (PTP1B), using p-nitrophenyl phosphate substrate at pH 5.5.
T1 sequence (P18031 whole entry): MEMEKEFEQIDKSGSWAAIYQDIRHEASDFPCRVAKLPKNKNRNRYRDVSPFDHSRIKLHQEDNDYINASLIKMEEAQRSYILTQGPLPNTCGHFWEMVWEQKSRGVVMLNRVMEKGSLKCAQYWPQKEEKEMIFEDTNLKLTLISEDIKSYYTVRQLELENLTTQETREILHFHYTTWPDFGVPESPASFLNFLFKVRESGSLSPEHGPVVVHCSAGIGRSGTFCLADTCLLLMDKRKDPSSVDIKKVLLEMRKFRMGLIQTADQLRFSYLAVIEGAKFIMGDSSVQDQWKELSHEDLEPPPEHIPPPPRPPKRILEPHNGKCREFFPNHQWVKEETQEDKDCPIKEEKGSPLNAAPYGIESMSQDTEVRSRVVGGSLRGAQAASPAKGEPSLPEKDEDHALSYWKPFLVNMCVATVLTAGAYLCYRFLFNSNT

[3] = biological target: Receptor-type tyrosine-protein phosphatase F (Homo sapiens, UniProt P10586); experiment: Inhibitory effect against protein-tyrosine phosphatase Lar, using p-nitrophenyl phosphate as substrate at pH 5.5.
Receptor-type tyrosine-protein phosphatase F, sequence (P10586 whole entry): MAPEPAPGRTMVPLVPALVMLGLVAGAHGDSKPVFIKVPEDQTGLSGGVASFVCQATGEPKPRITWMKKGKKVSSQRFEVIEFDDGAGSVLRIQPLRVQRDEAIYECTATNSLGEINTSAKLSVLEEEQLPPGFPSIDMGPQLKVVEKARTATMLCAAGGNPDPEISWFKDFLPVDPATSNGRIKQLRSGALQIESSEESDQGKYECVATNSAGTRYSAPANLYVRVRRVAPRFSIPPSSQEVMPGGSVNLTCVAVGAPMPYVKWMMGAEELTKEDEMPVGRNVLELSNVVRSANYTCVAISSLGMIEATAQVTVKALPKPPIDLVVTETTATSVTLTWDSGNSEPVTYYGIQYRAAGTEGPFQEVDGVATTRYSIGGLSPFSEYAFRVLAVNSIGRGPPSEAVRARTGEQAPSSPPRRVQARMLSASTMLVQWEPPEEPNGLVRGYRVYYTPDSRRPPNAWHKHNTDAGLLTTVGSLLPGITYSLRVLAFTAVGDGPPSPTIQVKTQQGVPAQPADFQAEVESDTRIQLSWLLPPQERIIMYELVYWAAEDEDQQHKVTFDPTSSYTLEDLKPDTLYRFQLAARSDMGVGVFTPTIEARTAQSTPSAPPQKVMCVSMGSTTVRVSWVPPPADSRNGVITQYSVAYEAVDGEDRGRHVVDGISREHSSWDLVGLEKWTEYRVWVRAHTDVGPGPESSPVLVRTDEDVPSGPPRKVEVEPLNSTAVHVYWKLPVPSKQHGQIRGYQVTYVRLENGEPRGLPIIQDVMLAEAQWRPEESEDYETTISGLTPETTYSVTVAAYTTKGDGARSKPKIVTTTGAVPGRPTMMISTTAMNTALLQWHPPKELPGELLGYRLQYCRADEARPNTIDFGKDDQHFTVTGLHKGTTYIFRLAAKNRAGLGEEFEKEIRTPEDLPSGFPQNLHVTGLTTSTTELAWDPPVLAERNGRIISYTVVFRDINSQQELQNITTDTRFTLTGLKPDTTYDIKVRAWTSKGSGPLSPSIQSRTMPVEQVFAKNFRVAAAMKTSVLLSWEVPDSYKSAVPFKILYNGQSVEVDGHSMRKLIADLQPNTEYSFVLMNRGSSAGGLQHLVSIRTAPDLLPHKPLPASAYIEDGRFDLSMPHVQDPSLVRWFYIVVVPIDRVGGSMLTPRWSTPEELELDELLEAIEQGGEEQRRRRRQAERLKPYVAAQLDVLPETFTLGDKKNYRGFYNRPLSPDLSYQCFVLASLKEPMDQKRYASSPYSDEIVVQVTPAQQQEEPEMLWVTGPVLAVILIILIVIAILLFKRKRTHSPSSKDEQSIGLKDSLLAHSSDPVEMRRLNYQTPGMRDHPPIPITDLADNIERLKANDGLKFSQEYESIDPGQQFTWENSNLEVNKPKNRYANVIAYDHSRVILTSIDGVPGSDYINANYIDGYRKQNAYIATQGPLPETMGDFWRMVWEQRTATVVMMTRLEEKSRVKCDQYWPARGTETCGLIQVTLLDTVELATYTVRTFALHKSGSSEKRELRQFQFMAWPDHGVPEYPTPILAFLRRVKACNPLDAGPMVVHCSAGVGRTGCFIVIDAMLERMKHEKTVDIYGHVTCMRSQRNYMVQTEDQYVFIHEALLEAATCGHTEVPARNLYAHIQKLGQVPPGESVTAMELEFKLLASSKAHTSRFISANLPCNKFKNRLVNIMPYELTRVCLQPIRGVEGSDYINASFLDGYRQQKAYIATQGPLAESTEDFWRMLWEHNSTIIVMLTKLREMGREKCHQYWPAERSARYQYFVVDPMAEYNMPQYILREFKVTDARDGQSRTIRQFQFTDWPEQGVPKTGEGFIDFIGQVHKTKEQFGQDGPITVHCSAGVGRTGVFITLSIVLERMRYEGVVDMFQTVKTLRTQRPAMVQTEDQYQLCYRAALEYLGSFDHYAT

[4] = biological target: T1, Tyrosine-protein phosphatase non-receptor type 1; experiment: Inhibition of human recombinant Protein-tyrosine phosphatase 1B.
Summary of the method: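 Enzyme is a soluble recombinant human PTP1B (residues 1–321). Ki is measured at pH 5.5 with p-nitrophenyl phosphate (pNPP) as substrate.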

[5] = biological target: T2, Tyrosine-protein phosphatase non-receptor type 2 (Homo sapiens, UniProt P17706); experiment: Inhibition of T cell protein tyrosine phosphatase (TC-PTP) at pH 7.0; format: single protein
T2 sequence (P17706 whole entry): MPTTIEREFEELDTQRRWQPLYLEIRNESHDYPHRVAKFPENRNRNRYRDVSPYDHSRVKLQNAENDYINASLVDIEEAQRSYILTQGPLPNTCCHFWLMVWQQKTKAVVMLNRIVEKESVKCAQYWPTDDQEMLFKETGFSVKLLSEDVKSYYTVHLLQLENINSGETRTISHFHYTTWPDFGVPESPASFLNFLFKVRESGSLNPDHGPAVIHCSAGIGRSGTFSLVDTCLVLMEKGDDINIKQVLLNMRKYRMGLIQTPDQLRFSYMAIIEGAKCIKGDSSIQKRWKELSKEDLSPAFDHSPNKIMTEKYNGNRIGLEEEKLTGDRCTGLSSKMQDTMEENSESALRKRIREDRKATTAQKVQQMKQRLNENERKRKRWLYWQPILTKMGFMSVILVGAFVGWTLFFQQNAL
Summary of the method: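 Ki from a pNPP hydrolysis assay with recombinant TC-PTP, run at pH 7.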

[6] = Pharmacokinetic Parameter clearance was reported for Protein Tyrosine Phosphatase 1B; format: ADME, organism-based; details: in vivo
[7] = Oral bioavailability; format: ADME, organism-based; details: eutheria, in vivo, read-out: f (po)
[8] = Pharmacokinetic Parameter t1/2 was reported for Protein Tyrosine Phosphatase 1B; format: ADME, organism-based; details: in vivo

Receptor-type tyrosine-protein phosphatase alpha, sequence (P18433 whole entry): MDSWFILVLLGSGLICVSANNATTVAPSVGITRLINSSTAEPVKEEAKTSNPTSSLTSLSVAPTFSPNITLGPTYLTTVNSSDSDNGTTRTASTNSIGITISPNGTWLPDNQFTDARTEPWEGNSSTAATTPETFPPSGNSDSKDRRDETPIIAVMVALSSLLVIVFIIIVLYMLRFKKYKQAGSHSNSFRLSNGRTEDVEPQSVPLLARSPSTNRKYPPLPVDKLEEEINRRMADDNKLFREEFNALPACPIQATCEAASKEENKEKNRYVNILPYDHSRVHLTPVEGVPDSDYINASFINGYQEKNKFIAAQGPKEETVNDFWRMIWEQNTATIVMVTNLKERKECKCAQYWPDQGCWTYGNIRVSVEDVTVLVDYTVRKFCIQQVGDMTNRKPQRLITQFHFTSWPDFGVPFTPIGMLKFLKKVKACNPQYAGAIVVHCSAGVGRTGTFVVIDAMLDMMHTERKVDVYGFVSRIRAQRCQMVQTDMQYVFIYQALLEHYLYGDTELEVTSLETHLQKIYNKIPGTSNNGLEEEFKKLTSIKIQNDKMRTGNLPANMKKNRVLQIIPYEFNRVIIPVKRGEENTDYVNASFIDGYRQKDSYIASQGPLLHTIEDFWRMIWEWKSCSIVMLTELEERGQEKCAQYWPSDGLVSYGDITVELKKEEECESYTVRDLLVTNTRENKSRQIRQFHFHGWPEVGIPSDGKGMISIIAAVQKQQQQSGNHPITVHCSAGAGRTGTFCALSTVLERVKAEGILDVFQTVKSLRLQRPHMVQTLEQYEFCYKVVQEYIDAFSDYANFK

| Compound | Ki [1] | Ki [2] | Ki [3] | also measured |
| --- | --- | --- | --- | --- |
| O=C(O)C(=O)Nc1ccc2cc[nH]c2c1C(=O)O | 800 µM | 18 µM | 550 µM | – |
| Nc1cccc(-c2cc(NC(=O)C(=O)O)c(C(=O)O)s2)c1 | 250 µM | 6.1 µM | 113 µM | – |
| O=C(O)C(=O)Nc1sc2c(c1C(=O)O)CCN(CCc1ccccc1OCc1ccccc1)C2 | – | – | – | Ki [4]: 16 µM; Ki [5]: 17 µM |
| O=C(O)C(=O)Nc1sccc1C(=O)O | – | 108 µM | > 2000 µM | – |
| O=C(O)C(=O)Nc1sc2c(c1C(=O)O)CC[S+]([O-])C2 (configuration not stated) | 363 µM | 5.1 µM | – | – |
| CN(C(=O)C(=O)O)c1ccccc1C(=O)O | > 2000 µM | 1100 µM | > 2000 µM | – |
| O=C1CCc2c(sc(NC(=O)C(=O)O)c2C(=O)O)C1 | 52 µM | 1.3 µM | – | – |
| O=C(O)C(=O)Nc1cc(-c2ccc(OCc3ccccc3)cc2)sc1C(=O)O | 65 µM | 16 µM | – | – |
| O=C(O)C(=O)Nc1sc2c(c1C(=O)O)CCN(CCc1cccc3ccccc13)C2 | – | – | – | Ki [4]: 11 µM; Ki [5]: 11 µM |
| O=C(O)C(=O)Nc1cc(-c2ccc(Cl)cc2)sc1C(=O)O | 100 µM | 10 µM | 160 µM | – |
| O=C(O)C(=O)Nc1cnccc1C(=O)O | 1000 µM | 160 µM | > 2000 µM | – |
| O=C(O)C(=O)Nc1sc2c(c1C(=O)O)CCS(=O)(=O)C2 | 322 µM | 6.1 µM | – | – |
| COc1cccc(-c2cc(NC(=O)C(=O)O)c(C(=O)O)s2)c1 | 530 µM | 12 µM | – | – |
| O=C(O)C(=O)Nc1cc(-c2ccc(O)cc2)sc1C(=O)O | 210 µM | 4.5 µM | – | – |
| O=C(O)C(=O)Nc1sc2c(c1C(=O)O)CCN(Cc1ccccn1)C2 | – | 1 µM | – | Ki [4]: 23 µM; Ki [5]: 48 µM |
| O=C(O)C(=O)Nc1sc2c(c1C(=O)O)CCN(CCCc1ccccc1)C2 | – | – | – | Ki [4]: 7.3 µM; Ki [5]: 12 µM |

Now from value to molecule, other results behind:

| Ki [1] | Ki [2] | Ki [3] | Compound | also measured |
| --- | --- | --- | --- | --- |
| 290 µM | – | 410 µM | O=C(O)C(=O)Nc1sc2c(c1C(=O)O)CCCC2 | – |
| 150 µM | 9 µM | – | COc1ccc(-c2cc(NC(=O)C(=O)O)c(C(=O)O)s2)cc1 | – |
| – | 0.7 µM | – | COc1cccc(CN2CCc3c(sc(NC(=O)C(=O)O)c3C(=O)O)C2)c1 | Ki [4]: 8.3 µM |
| 870 µM | – | > 2000 µM | O=C(O)C(=O)Nc1ccccc1C(=O)O | – |
| – | 1.1 µM | – | O=C(O)C(=O)Nc1sc2c(c1C(=O)O)CCN(Cc1ccncc1)C2 | Ki [4]: 12 µM |
| 170 µM | – | – | O=C(O)C(=O)Nc1sc2c(c1C(=O)O)CCOC2 | clearance [6]: 17 mL/min/kg; bioavailability [7]: 85%; half-life [8]: 1.3 h |
| 100 µM | 13 µM | 50 µM | CC(C)Cc1ccc(-c2cc(NC(=O)C(=O)O)c(C(=O)O)s2)cc1 | – |
| > 2000 µM | 2000 µM | 2000 µM | Cc1csc(C(=O)O)c1NC(=O)C(=O)O | – |
| – | 1 µM | – | O=C(O)C(=O)Nc1sc2c(c1C(=O)O)CCN(Cc1ccccc1)C2 | Ki [4]: 14 µM; Ki [5]: 24 µM |
| > 2000 µM | 1700 µM | > 2000 µM | Cc1cccc(NC(=O)C(=O)O)c1C(=O)O | – |
| 200 µM | 2.5 µM | 50 µM | O=C(O)COc1ccc(-c2cc(NC(=O)C(=O)O)c(C(=O)O)s2)cc1 | – |

Reference: ChEMBL document CHEMBL1135823, “Discovery and SAR of a novel selective and orally bioavailable nonpeptide classical competitive inhibitor class of protein-tyrosine phosphatase 1B” (J Med Chem, 2002)
